In ChEMBL document CHEMBL4842397, “Macrocyclization as a Source of Desired Polypharmacology. Discovery of Triple PI3K/mTOR/PIM Inhibitors” (ACS Med Chem Lett, 2021):

Key:
[1] = Half life in BALB/c mouse at 5 mg/kg, po; assay type: ADME, organism-based; details: in vivo
Method in brief: (§1)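 Preliminary single-dose pharmacokinetics in BALB-C mice, given I.V. or P.O. Units: AUC h.ng/mL, T1/2 h, Cl L/h/kg, Vd L/kg, Cmax ng/mL, Tmax h. Bioavailability is the absorbed fraction at the doses tested.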

[2] = molecular target: Serine/threonine-protein kinase mTOR (Homo sapiens, UniProt P42345); test: Inhibition of mTOR (unknown origin) by LanthaScreen assay
[3] = molecular target: Voltage-gated inwardly rectifying potassium channel KCNH2 (Homo sapiens, UniProt Q12809); test: Inhibition of human ERG at < 30 uM
Sequence of Voltage-gated inwardly rectifying potassium channel KCNH2 (Q12809 whole entry): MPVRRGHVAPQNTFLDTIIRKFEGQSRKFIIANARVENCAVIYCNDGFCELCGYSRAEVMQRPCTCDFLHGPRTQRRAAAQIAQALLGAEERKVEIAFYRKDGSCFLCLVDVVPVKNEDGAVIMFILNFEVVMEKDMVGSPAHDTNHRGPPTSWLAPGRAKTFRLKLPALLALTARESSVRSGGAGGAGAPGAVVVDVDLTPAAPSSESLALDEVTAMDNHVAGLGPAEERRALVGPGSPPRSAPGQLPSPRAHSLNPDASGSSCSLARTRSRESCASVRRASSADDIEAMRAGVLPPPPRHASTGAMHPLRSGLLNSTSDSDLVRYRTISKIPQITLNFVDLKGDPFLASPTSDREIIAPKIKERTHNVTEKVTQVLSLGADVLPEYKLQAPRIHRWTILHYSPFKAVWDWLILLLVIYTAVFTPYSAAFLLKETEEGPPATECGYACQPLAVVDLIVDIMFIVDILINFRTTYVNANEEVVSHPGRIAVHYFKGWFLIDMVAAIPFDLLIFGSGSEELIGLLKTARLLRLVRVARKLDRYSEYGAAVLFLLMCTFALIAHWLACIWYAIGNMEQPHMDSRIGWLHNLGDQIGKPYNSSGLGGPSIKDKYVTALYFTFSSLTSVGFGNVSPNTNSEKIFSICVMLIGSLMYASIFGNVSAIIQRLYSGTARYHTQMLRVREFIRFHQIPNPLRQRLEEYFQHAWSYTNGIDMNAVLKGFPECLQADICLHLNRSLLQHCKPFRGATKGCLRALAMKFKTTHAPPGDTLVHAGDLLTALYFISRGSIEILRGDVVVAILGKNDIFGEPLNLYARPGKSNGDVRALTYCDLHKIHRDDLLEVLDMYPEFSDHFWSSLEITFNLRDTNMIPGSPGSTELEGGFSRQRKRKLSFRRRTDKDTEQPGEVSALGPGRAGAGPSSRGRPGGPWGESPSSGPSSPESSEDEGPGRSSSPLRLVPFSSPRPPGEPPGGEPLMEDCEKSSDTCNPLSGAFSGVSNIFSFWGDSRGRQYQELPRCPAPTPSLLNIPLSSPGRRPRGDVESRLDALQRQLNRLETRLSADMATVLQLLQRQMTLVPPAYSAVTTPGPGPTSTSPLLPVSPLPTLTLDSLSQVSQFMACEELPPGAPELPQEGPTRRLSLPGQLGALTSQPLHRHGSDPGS

[4] = Clearance in BALB/c mouse at 0.7 mg/kg, iv; assay type: ADME, organism-based; details: in vivo; method in brief: as §1
[5] = Oral bioavailability in BALB/c mouse at 5 mg/kg; assay type: ADME, organism-based; details: in vivo; method in brief: as §1
[6] = Half life in BALB/c mouse at 0.7 mg/kg, iv; assay type: ADME, organism-based; details: in vivo; method in brief: as §1
[7] = molecular target: Phosphatidylinositol 4,5-bisphosphate 3-kinase catalytic subunit alpha isoform (Homo sapiens, UniProt P42336); test: Inhibition of PI3Kalpha (unknown origin) by ADP-Glo assay
Sequence of Phosphatidylinositol 4,5-bisphosphate 3-kinase catalytic subunit alpha isoform (P42336 whole entry, canonical isoform): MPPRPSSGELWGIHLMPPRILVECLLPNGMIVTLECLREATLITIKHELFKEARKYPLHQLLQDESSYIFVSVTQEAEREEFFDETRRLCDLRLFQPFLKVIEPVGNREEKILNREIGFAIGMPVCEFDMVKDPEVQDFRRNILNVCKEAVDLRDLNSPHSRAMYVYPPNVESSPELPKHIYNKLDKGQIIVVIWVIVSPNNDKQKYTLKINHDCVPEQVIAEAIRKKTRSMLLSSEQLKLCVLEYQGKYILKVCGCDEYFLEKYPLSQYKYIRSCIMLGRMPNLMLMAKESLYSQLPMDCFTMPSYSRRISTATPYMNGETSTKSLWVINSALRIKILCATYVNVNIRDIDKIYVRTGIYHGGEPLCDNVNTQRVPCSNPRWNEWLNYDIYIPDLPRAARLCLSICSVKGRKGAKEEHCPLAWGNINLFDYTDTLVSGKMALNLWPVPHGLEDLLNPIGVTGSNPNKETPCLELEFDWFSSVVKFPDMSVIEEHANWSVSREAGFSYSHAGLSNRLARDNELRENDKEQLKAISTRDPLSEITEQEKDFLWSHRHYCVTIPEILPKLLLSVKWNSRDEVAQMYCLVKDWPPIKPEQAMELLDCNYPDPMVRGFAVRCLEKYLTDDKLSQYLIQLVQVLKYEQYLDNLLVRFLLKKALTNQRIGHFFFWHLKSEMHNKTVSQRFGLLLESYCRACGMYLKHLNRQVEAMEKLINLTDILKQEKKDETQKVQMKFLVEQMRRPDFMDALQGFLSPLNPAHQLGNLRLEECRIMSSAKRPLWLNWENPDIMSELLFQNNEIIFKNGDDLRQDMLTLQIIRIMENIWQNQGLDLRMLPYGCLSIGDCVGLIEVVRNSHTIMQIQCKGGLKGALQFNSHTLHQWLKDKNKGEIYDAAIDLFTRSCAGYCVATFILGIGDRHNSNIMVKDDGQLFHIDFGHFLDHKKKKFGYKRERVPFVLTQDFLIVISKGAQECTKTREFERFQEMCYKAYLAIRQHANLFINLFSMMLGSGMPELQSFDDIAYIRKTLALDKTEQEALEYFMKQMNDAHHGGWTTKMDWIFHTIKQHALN

[8] = molecular target: Serine/threonine-protein kinase pim-3 (Homo sapiens, UniProt Q86V86); test: Inhibition of PIM3 (unknown origin) using ARKRRRHPSGPPTA as peptide substrate by ADP Hunter Plus assay
[9] = Microsomal stability in human liver microsomes incubated for 30 mins by LC-MS/MS analysis; assay type: ADME, Microsome; details: read-out: Stabilty
[10] = molecular target: PI3K/mTOR (Homo sapiens); test: Inhibition of PI3K/mTOR in human MV4-11 cells assessed as Akt phosphorylation at Ser473 measured after over night incubation by lotting based cellular assay
[11] = molecular target: PI3-kinase p110-alpha/p85-alpha (Homo sapiens, UniProt P42336); test: Inhibition of human PI3K p110alpha/p85alpha by HTRF assay; assay type: protein-complex assay
Sequence of PI3-kinase p110-alpha/p85-alpha (P27986 whole entry, canonical isoform): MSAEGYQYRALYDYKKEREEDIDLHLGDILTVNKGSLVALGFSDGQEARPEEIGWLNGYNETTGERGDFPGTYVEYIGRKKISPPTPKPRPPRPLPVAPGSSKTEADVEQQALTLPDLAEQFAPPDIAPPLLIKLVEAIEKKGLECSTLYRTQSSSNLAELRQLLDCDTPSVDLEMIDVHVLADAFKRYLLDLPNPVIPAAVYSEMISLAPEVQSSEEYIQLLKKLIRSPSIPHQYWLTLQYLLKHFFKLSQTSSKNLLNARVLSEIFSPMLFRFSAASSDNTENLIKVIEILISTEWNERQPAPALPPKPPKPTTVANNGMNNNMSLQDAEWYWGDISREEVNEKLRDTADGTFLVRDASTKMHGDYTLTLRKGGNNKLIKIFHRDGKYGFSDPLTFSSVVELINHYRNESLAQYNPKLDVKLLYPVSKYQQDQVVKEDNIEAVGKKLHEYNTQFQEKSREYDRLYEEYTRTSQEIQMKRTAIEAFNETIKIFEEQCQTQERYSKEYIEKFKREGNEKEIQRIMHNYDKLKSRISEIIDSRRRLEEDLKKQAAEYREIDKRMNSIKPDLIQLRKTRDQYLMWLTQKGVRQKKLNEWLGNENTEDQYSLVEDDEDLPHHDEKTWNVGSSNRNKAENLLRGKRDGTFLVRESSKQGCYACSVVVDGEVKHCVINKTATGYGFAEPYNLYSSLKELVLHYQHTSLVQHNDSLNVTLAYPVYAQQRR
Sequence of PI3-kinase p110-alpha/p85-alpha (P42336 whole entry, canonical isoform): as the sequence (P42336 whole entry, canonical isoform) above
Method in brief: (§2)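 Ki from an HTRF assay on each PI3K isoform, reported in nM as the average of two independent experiments.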

[12] = molecular target: PI3-kinase p110-delta/p85-alpha (Homo sapiens, UniProt O00329); test: Inhibition of human PI3K p110delta/p85alpha by HTRF assay; assay type: protein-complex assay; method in brief: as §2
[13] = AUClast in BALB/c mouse at 5 mg/kg, po; assay type: ADME, organism-based; design: route oral, time 0 - last, dose 5 mg/kg; details: in vivo; method in brief: as §1
[14] = molecular target: Phosphatidylinositol 4,5-bisphosphate 3-kinase catalytic subunit gamma isoform (Homo sapiens, UniProt P48736); test: Inhibition of human PI3Kgamma by HTRF assay; method in brief: as §2
[15] = molecular target: Serine/threonine-protein kinase pim-1 (Homo sapiens, UniProt P11309); test: Inhibition of human PIM1 using ARKRRRHPSGPPTA as substrate measured after 1.5 hrs by ADP hunter plus assay
Sequence of Serine/threonine-protein kinase pim-1 (P11309 whole entry): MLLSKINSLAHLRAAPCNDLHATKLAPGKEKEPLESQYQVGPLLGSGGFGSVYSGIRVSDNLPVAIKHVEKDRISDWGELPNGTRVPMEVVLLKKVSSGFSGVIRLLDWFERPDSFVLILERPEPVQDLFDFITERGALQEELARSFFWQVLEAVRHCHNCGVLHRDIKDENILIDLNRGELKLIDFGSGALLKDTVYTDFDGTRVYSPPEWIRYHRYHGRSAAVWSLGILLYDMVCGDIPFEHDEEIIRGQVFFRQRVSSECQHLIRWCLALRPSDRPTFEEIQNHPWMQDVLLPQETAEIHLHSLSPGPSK

[16] = molecular target: Serine/threonine-protein kinase PIM (Homo sapiens, UniProt P11309+Q9P1W9+Q86V86); test: Inhibition of PIM in human MV4-11 cells assessed as BAD phosphorylation at Ser112 measured after over night incubation by lotting based cellular assay; assay type: cell-based
[17] = molecular target: PI3K p110 beta/p85 alpha (Homo sapiens, UniProt P42338); test: Inhibition of human PI3K p110beta/p85alpha by HTRF assay; assay type: protein-complex assay; method in brief: as §2
Sequence of PI3K p110 beta/p85 alpha (P27986 whole entry): as the sequence (P27986 whole entry, canonical isoform) above
Sequence of PI3K p110 beta/p85 alpha (P42338 whole entry): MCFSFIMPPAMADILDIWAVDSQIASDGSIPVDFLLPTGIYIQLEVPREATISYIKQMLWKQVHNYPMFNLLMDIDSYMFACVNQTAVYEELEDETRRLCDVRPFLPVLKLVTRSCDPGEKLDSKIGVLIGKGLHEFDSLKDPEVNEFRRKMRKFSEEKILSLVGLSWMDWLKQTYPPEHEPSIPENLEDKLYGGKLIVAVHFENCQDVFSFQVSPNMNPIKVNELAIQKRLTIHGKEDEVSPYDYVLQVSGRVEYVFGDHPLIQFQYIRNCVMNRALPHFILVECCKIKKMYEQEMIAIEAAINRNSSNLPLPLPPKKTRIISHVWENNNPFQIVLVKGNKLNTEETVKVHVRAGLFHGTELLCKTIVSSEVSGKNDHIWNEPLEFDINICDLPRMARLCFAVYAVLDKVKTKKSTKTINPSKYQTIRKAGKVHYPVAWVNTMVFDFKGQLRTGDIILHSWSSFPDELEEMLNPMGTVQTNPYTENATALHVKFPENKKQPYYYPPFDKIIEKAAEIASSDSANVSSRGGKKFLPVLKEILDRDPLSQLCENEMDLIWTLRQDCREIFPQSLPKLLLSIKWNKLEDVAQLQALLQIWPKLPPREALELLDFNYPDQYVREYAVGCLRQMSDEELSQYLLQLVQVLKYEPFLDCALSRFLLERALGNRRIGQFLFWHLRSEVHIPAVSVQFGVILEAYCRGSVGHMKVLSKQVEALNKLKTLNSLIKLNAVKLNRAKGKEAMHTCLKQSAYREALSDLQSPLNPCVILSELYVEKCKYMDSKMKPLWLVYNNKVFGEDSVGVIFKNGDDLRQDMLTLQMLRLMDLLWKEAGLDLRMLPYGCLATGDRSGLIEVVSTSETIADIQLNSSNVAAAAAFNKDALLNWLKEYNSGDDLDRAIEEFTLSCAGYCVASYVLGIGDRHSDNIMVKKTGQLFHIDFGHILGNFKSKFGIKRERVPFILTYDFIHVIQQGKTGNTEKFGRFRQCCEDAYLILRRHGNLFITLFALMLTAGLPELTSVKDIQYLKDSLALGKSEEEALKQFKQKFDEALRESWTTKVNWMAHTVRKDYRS

[18] = Cmax in BALB/c mouse at 5 mg/kg, po; assay type: ADME, organism-based; design: route oral, dose 5 mg/kg; details: in vivo; method in brief: as §1
[19] = Tmax in BALB/c mouse at 5 mg/kg, po; assay type: ADME, organism-based; details: in vivo; method in brief: as §1
[20] = molecular target: Serine/threonine-protein kinase pim-2 (Homo sapiens, UniProt Q9P1W9); test: Inhibition of PIM2 (unknown origin) using ARKRRRHPSGPPTA as peptide substrate by ADP Hunter Plus assay
Sequence of Serine/threonine-protein kinase pim-2 (Q9P1W9 whole entry): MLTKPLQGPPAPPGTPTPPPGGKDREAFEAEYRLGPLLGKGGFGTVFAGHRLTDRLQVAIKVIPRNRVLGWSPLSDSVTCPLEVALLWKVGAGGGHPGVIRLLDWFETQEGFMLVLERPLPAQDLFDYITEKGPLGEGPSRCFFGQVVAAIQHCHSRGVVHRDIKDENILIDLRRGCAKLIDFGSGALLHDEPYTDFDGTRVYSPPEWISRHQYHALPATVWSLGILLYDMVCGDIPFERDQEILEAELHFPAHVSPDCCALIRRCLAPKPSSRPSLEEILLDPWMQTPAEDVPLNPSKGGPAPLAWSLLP

[21] = AUClast in BALB/c mouse at 0.7 mg/kg, iv; assay type: ADME, organism-based; design: route intravenous, time 0 - last, dose 0.7 mg/kg; details: in vivo; method in brief: as §1
[22] = Volume of distribution at steady state in BALB/c mouse at 0.7 mg/kg, iv; assay type: ADME, organism-based; details: in vivo, read-out: Vdss; method in brief: as §1
[23] = Half life in BALB/c mouse at 10 mg/kg, po; assay type: ADME, organism-based; details: in vivo; method in brief: as §1
[24] = Microsomal stability in rat liver microsomes incubated for 30 mins by LC-MS/MS analysis; assay type: ADME, Microsome; details: read-out: Stabilty
[25] = Half life in BALB/c mouse at 1 mg/kg, iv; assay type: ADME, organism-based; details: in vivo; method in brief: as §1
[26] = Oral bioavailability in BALB/c mouse at 10 mg/kg; assay type: ADME, organism-based; details: in vivo; method in brief: as §1
[27] = Microsomal stability in mouse liver microsomes incubated for 30 mins by LC-MS/MS analysis; assay type: ADME, Microsome; details: read-out: Stabilty
[28] = AUClast in BALB/c mouse at 10 mg/kg, po; assay type: ADME, organism-based; design: time 0 - last, route oral, dose 10 mg/kg; details: in vivo; method in brief: as §1
[29] = molecular target: Cytochrome P450 2C9 (Homo sapiens, UniProt P11712); test: Inhibition of CYP2C9 (unknown origin); assay type: ADME
[30] = Volume of distribution at steady state in BALB/c mouse at 1 mg/kg, iv; assay type: ADME, organism-based; details: in vivo; method in brief: as §1
[31] = Clearance in BALB/c mouse at 1 mg/kg, iv; assay type: ADME, organism-based; details: in vivo; method in brief: as §1
[32] = Tmax in BALB/c mouse at 10 mg/kg, po; assay type: ADME, organism-based; details: in vivo; method in brief: as §1
[33] = AUClast in BALB/c mouse at 1 mg/kg, iv; assay type: ADME, organism-based; design: route intravenous, time 0 - last, dose 1 mg/kg; details: in vivo; method in brief: as §1

COc1ncc2cc1NS(=O)(=O)c1ccc(F)c(c1)C(=O)NCC1=CC=C(S1)c1ncnc3c1SC2=C3C
half-life [1]: 876 min | IC50 [2]: 74.5 nM | inhibition (INH) [3]: Not Active | clearance [4]: 1.05 mL/min/kg | bioavailability [5]: 124% | half-life [6]: 178 min | IC50 [7]: 0.13 nM | IC50 [8]: 5.75 nM | remaining at 0.5 h [9]: > 98% | EC50 [10]: < 1 nM | Ki [11]: 0.27 nM | Ki [12]: 0.13 nM | AUC(0-t) [13]: 99100 ng·h/mL | Ki [14]: 0.17 nM | IC50 [15]: 22.3 nM | EC50 [16]: 60 nM | Ki [17]: 0.31 nM | Cmax [18]: 9370 ng/mL | Tmax [19]: 5 h | IC50 [20]: 8.04 nM | AUC(0-t) [21]: 11200 ng·h/mL | Vd [22]: 0.26 L/kg

COc1ncc2cc1NS(=O)(=O)c1cccc(c1)C(=O)NC[C@H]1CCN(C1)c1ncnc3c1SC2=C3C
IC50 [2]: > 10000 nM | IC50 [7]: 3.15 nM | IC50 [15]: 44 nM

COc1ncc2cc1NS(=O)(=O)c1cccc(c1)C(=O)NCc1nc(cs1)-c1ncnc3c1SC2=C3
IC50 [2]: > 10000 nM | IC50 [7]: 123 nM | IC50 [15]: > 10000 nM

COc1ncc2cc1NS(=O)(=O)c1cccc(c1)C(=O)NCCn1cc(cn1)-c1ncnc3c1SC2=C3
IC50 [2]: > 10000 nM | IC50 [7]: 58.3 nM | IC50 [15]: 254 nM

COc1ncc2cc1NS(=O)(=O)c1cccc(c1)C(=O)NC[C@@H]1CN(CCO1)c1ncnc3c1SC2=C3C
IC50 [2]: 2030 nM | IC50 [7]: 0.66 nM | IC50 [15]: 39.1 nM

CNC(=O)c1cccc(S(=O)(=O)Nc2cc(-c3sc4c(-c5cccs5)ncnc4c3C)cnc2OC)c1
IC50 [2]: 604 nM | IC50 [7]: 6.72 nM | IC50 [15]: > 10000 nM

COc1ncc2cc1NS(=O)(=O)c1cccc(c1)C(=O)NCC1=C(C)C=C(S1)c1ncnc3c1SC2=C3
IC50 [2]: > 10000 nM | IC50 [7]: 7.4 nM | IC50 [15]: 43.8 nM

COc1ncc2cc1NS(=O)(=O)c1ccc(Cl)c(c1)C(=O)NCC1=CC=C(S1)c1ncnc3c1SC2=C3
IC50 [2]: > 10000 nM | IC50 [7]: 6.28 nM | IC50 [15]: 11.1 nM

COc1ncc2cc1NS(=O)(=O)c1cccc(c1)C(=O)NCc1cc(ccn1)-c1ncnc3c1SC2=C3
IC50 [2]: > 10000 nM | IC50 [7]: 50.2 nM | IC50 [15]: 649 nM

COc1ncc2cc1NS(=O)(=O)c1cccc(c1)C(=O)NCC1=CC=C(O1)c1ncnc3c1SC2=C3
IC50 [2]: > 10000 nM | IC50 [7]: 381 nM | IC50 [15]: 247 nM

COc1ncc2cc1NS(=O)(=O)c1cccc(c1)C(=O)NCc1cncc(c1)-c1ncnc3c1SC2=C3C
IC50 [2]: 175 nM | IC50 [7]: 19 nM | IC50 [15]: 42.9 nM

COc1ncc2cc1NS(=O)(=O)c1cccc(c1)C(=O)NC[C@@H]1CCN(C1)c1ncnc3c1SC2=C3C
IC50 [2]: > 10000 nM | IC50 [7]: 3.08 nM | IC50 [15]: 122 nM

COc1ccc2cc1C(=O)NCC1=CC=C(S1)c1ncnc3c1SC(=C3)c1cnc(OC)c(c1)NS2(=O)=O
IC50 [2]: 5570 nM | IC50 [7]: 6.91 nM | IC50 [15]: 65.7 nM

COc1ncc2cc1NS(=O)(=O)c1cccc(c1)C(=O)NCC1=CC=C(S1)c1ncnc3c1SC2=C3C
half-life [23]: 1400 min | IC50 [2]: 138 nM | inhibition (INH) [3]: Not Active | IC50 [7]: 0.23 nM | IC50 [8]: 4.39 nM | remaining at 0.5 h [24]: 87% | remaining at 0.5 h [9]: > 98% | half-life [25]: 220 min | EC50 [10]: < 1 nM | Ki [11]: 0.25 nM | Ki [12]: 0.08 nM | bioavailability [26]: 35.1% | remaining at 0.5 h [27]: 90% | AUC(0-t) [28]: 58200 ng·h/mL | IC50 [29]: 4.61 µM | Vd [30]: 0.31 L/kg | Ki [14]: 0.44 nM | IC50 [15]: 18.1 nM | clearance [31]: 1 mL/min/kg | Tmax [32]: 15 min | EC50 [16]: 34 nM | Ki [17]: 0.37 nM | AUC(0-t) [33]: 16600 ng·h/mL | IC50 [20]: 13.3 nM

COc1ncc(-c2sc3c(-c4cccs4)ncnc3c2C)cc1NS(=O)(=O)c1ccccc1
IC50 [2]: > 1000 nM | IC50 [7]: 36.2 nM | IC50 [15]: > 10000 nM

COc1ncc2cc1NS(=O)(=O)c1cccc(c1)C(=O)NCCn1cc(cn1)-c1ncnc3c1SC2=C3C
IC50 [2]: 197 nM | IC50 [7]: 0.43 nM | IC50 [15]: 178 nM

COc1ncc2cc1NS(=O)(=O)c1cccc(c1)C(=O)NCC1=CC=C(S1)c1ncnc3c1SC2=C3
IC50 [2]: 5700 nM | IC50 [7]: 17 nM | IC50 [15]: 12.9 nM

COc1ncc2cc1NS(=O)(=O)c1ccc(F)c(c1)C(=O)NCC1=CC=C(S1)c1ncnc3c1SC2=C3
IC50 [2]: 2100 nM | IC50 [7]: 6.34 nM | IC50 [15]: 14.6 nM

COc1ncc(-c2sc3c(-c4ccc(CNC=O)s4)ncnc3c2C)cc1NS(=O)(=O)c1ccccc1
IC50 [2]: 80.9 nM | IC50 [7]: 3.29 nM | IC50 [15]: > 10000 nM

COc1ncc2cc1NS(=O)(=O)c1cccc(c1)C(=O)NCc1csc(c1)-c1ncnc3c1SC2=C3
IC50 [2]: > 10000 nM | IC50 [7]: 28.9 nM | IC50 [15]: 13.1 nM

COc1ncc2cc1NS(=O)(=O)c1cccc(c1)C(=O)NCc1cncc(c1)-c1ncnc3c1SC2=C3
IC50 [2]: > 10000 nM | IC50 [7]: 74.6 nM | IC50 [15]: 45.8 nM

COc1ncc2cc1NS(=O)(=O)c1cccc(c1)C(=O)NCc1cc(cs1)-c1ncnc3c1SC2=C3
IC50 [2]: > 10000 nM | IC50 [7]: 13.7 nM | IC50 [15]: 154 nM

COc1ncc2cc1NS(=O)(=O)c1cccc(c1)C(=O)NCc1cccc(c1)-c1ncnc3c1SC2=C3
IC50 [2]: > 10000 nM | IC50 [7]: 16.8 nM | IC50 [15]: 279 nM
